Measurements from article PMC10448436 (Journal of medicinal chemistry, 2022).
One block for each compound: values may come before it.

How the values were obtained:
Alpha2C = target: T1, Alpha2C (Homo sapiens, UniProt P18825); assay: Off-target counter screen at 10 μM; type: binding; details: read-out: target inhibition, Alpha2C
T1 sequence (P18825 1-462): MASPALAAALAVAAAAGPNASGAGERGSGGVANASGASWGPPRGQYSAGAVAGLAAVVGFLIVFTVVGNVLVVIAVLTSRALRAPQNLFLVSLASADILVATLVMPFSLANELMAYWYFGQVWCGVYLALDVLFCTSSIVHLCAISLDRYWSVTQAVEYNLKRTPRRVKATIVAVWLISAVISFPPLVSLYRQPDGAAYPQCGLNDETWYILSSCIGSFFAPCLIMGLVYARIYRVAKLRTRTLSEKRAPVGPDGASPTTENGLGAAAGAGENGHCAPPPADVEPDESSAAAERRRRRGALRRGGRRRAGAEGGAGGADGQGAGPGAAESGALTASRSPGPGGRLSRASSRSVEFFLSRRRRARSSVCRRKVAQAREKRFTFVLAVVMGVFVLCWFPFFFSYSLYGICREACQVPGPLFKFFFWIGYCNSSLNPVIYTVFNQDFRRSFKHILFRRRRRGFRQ

[1] = target: DOR (delta opioid receptor) (Homo sapiens, UniProt P41143); assay: Off-target counter screen at 10 μM; type: binding; details: read-out: target inhibition, DOR
Sequence of DOR (delta opioid receptor) (P41143 whole entry): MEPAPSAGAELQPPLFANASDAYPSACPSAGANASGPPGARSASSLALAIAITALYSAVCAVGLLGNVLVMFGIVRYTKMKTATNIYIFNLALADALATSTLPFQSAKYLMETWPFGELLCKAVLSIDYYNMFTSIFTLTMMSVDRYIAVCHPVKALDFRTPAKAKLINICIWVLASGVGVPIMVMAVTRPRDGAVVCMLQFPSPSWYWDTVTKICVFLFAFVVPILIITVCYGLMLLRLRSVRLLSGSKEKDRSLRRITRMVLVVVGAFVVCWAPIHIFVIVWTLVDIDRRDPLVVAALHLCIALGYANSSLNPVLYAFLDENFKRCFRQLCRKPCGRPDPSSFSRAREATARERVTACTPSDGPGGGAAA

5-HT1A = target: T2, 5-HT1A (Homo sapiens, UniProt P08908); assay: Off-target counter screen at 10 μM; type: binding; details: read-out: target inhibition, 5-HT1A
T2 sequence (P08908 1-422): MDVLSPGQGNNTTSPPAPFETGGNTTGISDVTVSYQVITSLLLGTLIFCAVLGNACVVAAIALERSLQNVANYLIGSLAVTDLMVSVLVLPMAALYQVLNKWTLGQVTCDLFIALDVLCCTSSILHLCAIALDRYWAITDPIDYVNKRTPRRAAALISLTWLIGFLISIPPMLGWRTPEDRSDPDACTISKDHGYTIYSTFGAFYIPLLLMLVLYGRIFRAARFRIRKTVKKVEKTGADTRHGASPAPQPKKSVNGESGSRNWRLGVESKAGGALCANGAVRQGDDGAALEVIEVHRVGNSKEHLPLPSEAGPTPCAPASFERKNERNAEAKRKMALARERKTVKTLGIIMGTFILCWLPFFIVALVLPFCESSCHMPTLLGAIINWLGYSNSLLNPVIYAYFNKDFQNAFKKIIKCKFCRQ

5-HT1A, Alpha2C and DOR = assay: Follow-up binding assays, selectivity towards TARP γ−8; details: follow-up 5-HT1A
[2] = test system: ionotropic glutamate receptors (iGluR); assay: Off-target counter screen at 10 μM; type: binding
Shake-flask logD7.4 = type: physicochemical; details: pH 7.4
TARP γ−8 [3] = target: T3, TARP γ−8 (Rattus norvegicus, UniProt Q8VHW5); assay: In vitro autoradiography on rat brain sections; type: binding
T3 sequence (Q8VHW5 1-421): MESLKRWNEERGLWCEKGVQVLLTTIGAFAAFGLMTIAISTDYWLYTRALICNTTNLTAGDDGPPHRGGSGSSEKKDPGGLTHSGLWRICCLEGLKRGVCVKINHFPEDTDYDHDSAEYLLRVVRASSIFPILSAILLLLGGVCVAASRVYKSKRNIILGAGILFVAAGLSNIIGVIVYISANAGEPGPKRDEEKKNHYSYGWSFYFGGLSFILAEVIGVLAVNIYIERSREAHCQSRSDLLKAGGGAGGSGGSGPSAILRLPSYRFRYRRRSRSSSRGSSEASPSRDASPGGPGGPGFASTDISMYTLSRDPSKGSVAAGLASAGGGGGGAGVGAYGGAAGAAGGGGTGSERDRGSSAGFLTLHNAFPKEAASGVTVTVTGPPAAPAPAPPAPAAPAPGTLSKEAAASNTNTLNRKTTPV
Outline: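 Frozen rat brain sections (stored −80 °C) were pre-incubated in 50 mM Tris-HCl for 20 min at ambient temperature, then incubated with the 11C-labelled test compound. For blocking, unlabelled inhibitor (1 μM) was added to the incubation solution beforehand. Sections were washed three times in ice-cold buffer, dipped 10 s in cold water, cold-air dried and exposed to imaging plates. ROI radioactivity was read as PSL/mm2.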

TARP γ−8 [4] = target: T3, TARP γ−8; assay: PET imaging in rat brain; type: in vivo, Sprague-Dawley rats
Outline: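 Male Sprague-Dawley rats (210−230 g) were kept under 1–2% isoflurane. The 11C-labelled test compound was injected via tail-vein catheter (38.5 ± 2.8 MBq, 0.3 ± 0.2 nmol), followed by a dynamic 3D PET scan for 60 min, co-registered to an MR template. Decay-corrected data were expressed as SUV, and BPND maps were derived by SRTM. Mean ± SD, n = 3.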

[5] = In vitro stability of the formulated radioligand; type: physicochemical
Outline: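 After HPLC purification, the radiotracer fraction was collected into Tween 80 and ethanol, evaporated and redissolved in 5 mL sterile normal saline. It was then passed through a 0.22 μm filter. The formulated solution was checked for radiolysis up to 90 min.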

[6] = tracer [11C]15, pretreatment with JNJ-55511118 (1 mg/kg), rat
[7] = tracer [11C]8, blocking with 8 (1 μM)

inhibition at 10 µM (Alpha2C): > 50% | inhibition at 10 µM [1]: > 50% | inhibition at 10 µM (5-HT1A): > 50% | selectivity towards TARP γ−8 among any other tested CNS targets (5-HT1A, Alpha2C and DOR): greater than 750 fold | interaction with related iGlu receptor family [2]: no substantial interaction | logD (Shake-flask logD7.4): 2.5 ± 0.01
SMILES: Cc1ccc2nc(C3CCC3)n(-c3ccc4[nH]ncc4c3)c2n1 [Compound 15, 2-Cyclobutyl-3-(1H-indazol-5-yl)-5-methyl-3H-imidazo[4,5-b]pyridine]

logD (Shake-flask logD7.4): 2.3 ± 0.06
SMILES: Cc1ccc2nc(C3CCC3)n(-c3ccc4[nH]c(=O)sc4c3)c2n1 [Compound 8, 6-(2-Cyclobutyl-5-methyl-3H-imidazo[4,5-b]pyridin-3-yl)benzo[d]thiazol-2(3H)-one]

reduction of uptake in hippocampus (TARP γ−8 [3]; tracer [11C]15, blocking with JNJ-55511118 (1 μM)): 77% | reduction of BPND values (TARP γ−8 [4]; [6]): 66–81% | reduction of radioactivity uptake in hippocampus based on AUC (TARP γ−8 [4]; [6]): 35–47%
SMILES: O=c1[nH]c2ccc(-c3c(Cl)cccc3OC(F)(F)F)cc2[nH]1 [JNJ-55511118, reference compound]

radiolysis in the formulated solution ([5]; up to 90 min): no radiolysis was observed | in vitro stability ([5]; up to 90 min after formulation): > 95% | change of bound radioactivity in cerebellum (reference region) (TARP γ−8 [3]; [7]): no notable change | reduction of bound radioactivity in hippocampus (TARP γ−8 [3]; [7]): 83% | maximum SUV in the brain (TARP γ−8 [4]; at 2.5 min, baseline, rat): 0.4
SMILES: [11CH3]c1ccc2nc(C3CCC3)n(-c3ccc4[nH]c(=O)sc4c3)c2n1 [[^11C]8, 6-(2-cyclobutyl-5-[^11C]methyl-3H-imidazo[4,5-b]pyridin-3-yl)benzo[d]thiazol-2(3H)-one]
blood brain barrier penetration (TARP γ−8 [4]; rat PET, baseline): failed to penetrate the blood brain barrier
